# Experimental data reported in PubChem BioAssay.
# Active and inactive are the calls of the source.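 How the source made its calls, unless noted: active means fluorescence slope higher than the sample average by over 3 SD (cut at about -0.22 in these data, passing the limit was not always enough); inactive means the rest.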
# How the values were obtained:
# [1] = inhibitors of TNFa-induced NFkB p65 translocation, primary screen, imaging, HUVEC, MLSMR starter and 10KST1 sets (AID 438;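 active means inhibition above 20% together with a positive visual image hit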;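 further: compound added about 3h40 before a 20 min TNFalpha stimulation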;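 on inhibition: signal is the nuclear over cytoplasmic p65 intensity ratio per well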); settings: HUVEC TNFa-induced p65 nuclear translocation; cell count: measured here: nuclei count (cytotoxicity indicator), at 2.08 µM; inhibition: at 2 µM, stronger effect = higher value, 0% TNFa-plus-vehicle, 100% no-TNFa wells
# [2] = inhibitors of E-selectin induction by TNFa, primary screen, imaging, HUVEC, immunofluorescence, MLSMR starter and 10KST1 sets (AID 487;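 active means visually confirmed hit in the image check and inhibition above 20%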;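 on inhibition: signal is fraction of cell area covered by stained E-selectin grains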;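 on nuclei count: 100% = median nuclei count of all wells on the same plate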); settings: HUVEC TNFalpha-induced E-selectin immunofluorescence imaging, at 2 µM; inhibition: stronger effect = higher value; nuclei count: measured here: cell number, toxicity
# [3] = DUSP6 inhibitors restoring Erk phosphorylation by chemical complementation, primary imaging in DUSP6-transfected HeLa (AID 609;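 active means compounds giving at least 50% inhibition in the cell-based MKP-3 phosphatase rescue imaging test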;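 on inhibition: phospho-Erk level distribution per well compared with pooled transfected vehicle control wells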); settings: HeLa MKP-3 transfected, phospho-Erk imaging KS statistic, at 10 µM, cells stimulated with TPA for 15 min
# [4] = molecular target: Dual specificity protein phosphatase 6 (Homo sapiens) (UniProt Q16828); assay: as above; settings: HeLa MKP-3 transfected, phospho-Erk imaging KS statistic; at 10 µM; stronger effect = higher value; cells stimulated with TPA for 15 min
# [5] = molecular target: Voltage-gated potassium channel subunit beta-2 (Rattus norvegicus) (UniProt P62483); assay: KvBeta enzyme negative modulators, primary screen, biochemical, NADPH fluorescence (AID 622); settings: recombinant KvBeta, 4-cyanobenzaldehyde reduction, at 10 µM, stronger effect = higher value;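 further: slope of raw intensity against log time taken from 70 to 1610 s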
# [6] = molecular target: Voltage-gated potassium channel subunit beta-2 (Rattus norvegicus) (UniProt P62483); assay: KvBeta positive modulators, primary screen, biochemical, NADPH fluorescence (AID 623;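 active means NADPH fluorescence slope more negative than the mean of all samples by about 3 SD, 99.7% confidence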;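 further: fluorescence intensity change per second fitted from 20 to 320 s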); settings: Recombinant KvBeta, NADPH fluorescence decrease slope, 10 min; at 10 µM; stronger effect = lower value
# [7] = molecular target: Alpha-2C adrenergic receptor (Homo sapiens) (UniProt P18825); assay: modulators of alpha2C/GIRK thallium flux, primary screen, cell-based, HEK293 alpha2C/GIRK1/2 (AID 624;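 active means fluorescence slope after compound addition differing from the mean of all screened samples at 99.7% confidence, in either direction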;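 further: slope of fluorescence ratio to pre-addition baseline per second over 15 to 24 s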); settings: thallium flux BTC fluorescence, at 10 µM, actives lie on both sides
# [8] = inhibitors of larval lipid processing in zebrafish, primary screen, whole organism, PED6 fluorescence, gall bladder and intestine (AID 686;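 active means a full or partial loss of lipid-probe fluorescence in the fish gall bladder, intestine or both, judged by eye; inactive means no fluorescence loss, or compound toxic to the fish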;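 further: larvae 5 to 7 days old with five fish per well; signal comes from phospholipase A2 cleavage of quenched PED6 carried via bile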); settings: Zebrafish larvae PED6 lipid processing, fluorescence scoring; screened at 20 µM (by protocol)
# Procedure, shortened: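 Incubation: overnight exposure of larvae to compound plus PED6 / Test system: live zebrafish larvae aged 5-7 days, whole organism / Amount: 5 larvae per well / Read-out basis: visual per-well fluorescence inhibition score / Signal: visual fluorescence microscopy scoring of gall bladder, gut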
# [9] = inhibitors of Chlamydomonas gravitaxis, primary screen, whole organism, Chlamydomonas reinhardtii, WT vs cilia-less mutant, absorbance, 96-well (AID 463189;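 active means inhibition at or above 50% relative to wild type and mutant plate controls; inactive means inhibition below 50%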;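 further: 0% = wild type cc124 cells in DMSO and 100% = ciliumless bld1 mutant cells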); settings: OD600 absorbance, 2 days, at 10 µM, stronger effect = higher value
# [10] = measured here: cell density z-score
# [11] = measured here: nuclear c-Myc green intensity z-score
# [12] = measured here: nuclear pErk red intensity z-score, stronger effect = higher value
# Alpha-2C adrenergic receptor (Homo sapiens), sequence (P18825 whole entry, looked up): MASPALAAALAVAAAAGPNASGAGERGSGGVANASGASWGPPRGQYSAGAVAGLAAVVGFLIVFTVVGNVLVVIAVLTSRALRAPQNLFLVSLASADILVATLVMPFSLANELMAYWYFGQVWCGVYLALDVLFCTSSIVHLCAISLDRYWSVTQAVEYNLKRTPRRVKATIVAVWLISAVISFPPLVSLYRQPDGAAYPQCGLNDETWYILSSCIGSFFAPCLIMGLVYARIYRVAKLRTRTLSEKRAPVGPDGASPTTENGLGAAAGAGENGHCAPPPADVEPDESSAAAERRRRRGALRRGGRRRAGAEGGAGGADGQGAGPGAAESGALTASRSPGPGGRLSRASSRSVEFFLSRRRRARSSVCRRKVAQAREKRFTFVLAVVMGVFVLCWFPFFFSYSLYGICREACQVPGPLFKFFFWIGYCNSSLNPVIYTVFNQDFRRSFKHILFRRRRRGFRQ
# Voltage-gated potassium channel subunit beta-2 (Rattus norvegicus), sequence (P62483 whole entry, looked up): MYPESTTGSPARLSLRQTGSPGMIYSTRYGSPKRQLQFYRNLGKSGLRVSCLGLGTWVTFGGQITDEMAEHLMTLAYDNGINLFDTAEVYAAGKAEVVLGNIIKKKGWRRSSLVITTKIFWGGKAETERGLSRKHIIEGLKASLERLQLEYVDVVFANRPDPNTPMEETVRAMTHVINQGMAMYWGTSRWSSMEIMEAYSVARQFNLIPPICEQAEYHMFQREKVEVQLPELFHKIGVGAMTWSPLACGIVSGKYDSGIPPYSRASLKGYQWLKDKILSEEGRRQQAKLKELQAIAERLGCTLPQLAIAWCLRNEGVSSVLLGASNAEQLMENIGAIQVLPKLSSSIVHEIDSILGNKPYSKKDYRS
# Dual specificity protein phosphatase 6 (Homo sapiens), sequence (Q16828 whole entry, looked up): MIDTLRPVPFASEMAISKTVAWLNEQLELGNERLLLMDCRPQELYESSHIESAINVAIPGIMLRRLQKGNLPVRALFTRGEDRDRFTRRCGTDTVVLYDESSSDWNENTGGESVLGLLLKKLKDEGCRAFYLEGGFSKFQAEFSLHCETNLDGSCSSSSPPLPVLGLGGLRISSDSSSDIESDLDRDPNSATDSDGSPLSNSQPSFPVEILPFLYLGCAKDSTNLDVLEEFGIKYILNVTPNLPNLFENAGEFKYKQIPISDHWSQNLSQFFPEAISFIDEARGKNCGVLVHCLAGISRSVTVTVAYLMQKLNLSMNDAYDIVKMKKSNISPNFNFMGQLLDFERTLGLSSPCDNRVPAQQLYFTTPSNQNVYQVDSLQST
SMILES,cell count [1],inhibition [1],inhibition [2],nuclei count [2],"z-score [3, 10]","z-score [3, 11]","z-score [3, 12]",inhibition [4],fluorescence slope [5],NADPH fluorescence slope [6],slope [7],outcome [8],inhibition [9]
Cn1c(=O)c2c3c(sc2n2c(SCC(N)=O)nnc12)CC(C(C)(C)C)CC3 (stereo unspecified),508,-9.7% (inactive),-30% (inactive),91.7%,1.25,-0.417,0.675,3.56% (inactive),-0.371 (inactive),6.2e-07 (inactive),0.00521 (inactive),inactive,92.5% (active)
CCOC(=O)CC(=O)CSc1nc(N)c(C#N)c(-c2ccc(Cl)cc2)c1C#N,405,-9.9% (inactive),-43.1% (inactive),99.2%,1.08,-0.959,-2.04,-6.48% (inactive),-0.318 (inactive),1.7e-05 (inactive),0.00603 (inactive),inactive,-7.76% (inactive)
c1coc(-c2nc3nc4ccccc4nc3n2-c2ccc3c(c2)OCCO3)c1,365,-1.4% (inactive),-29.5% (inactive),152%,0.934,0.669,-1.25,11.4% (inactive),-0.363 (inactive),-0.000166 (inactive),0.00503 (inactive),inactive,12.2% (inactive)
Cc1[nH]nc2cn[nH]c12,531,-7.3% (inactive),-92.8% (inactive),130%,-0.515,1.09,1.21,-5.89% (inactive),-0.526 (inactive),-5.7e-05 (inactive),0.00413 (inactive),inactive,4.67% (inactive)
COc1cccc(NC(=O)CSC2=C(C#N)C(c3ccco3)C3=C(CCCC3=O)N2)c1 (stereo unspecified),474,-0.1% (inactive),-19.9% (inactive),101%,0.0221,-0.732,2.07,-3.98% (inactive),-0.506 (inactive),-6.2e-05 (inactive),0.00557 (inactive),inactive,2.98% (inactive)
CCOCc1nc(N)[nH]c(=O)c1Cc1ccc(OC(C)C)cc1,350,-14.1% (inactive),-184% (inactive),133%,0.756,-0.664,-2.13,17% (inactive),-0.436 (inactive),-2e-05 (inactive),0.00784 (inactive),inactive,23.2% (inactive)
CNc1ccccc1-c1nc2ccccc2n(C)c1=O,545,1.8% (inactive),-41.8% (inactive),154%,0.495,-0.326,0.207,14% (inactive),-0.488 (inactive),-7.9e-05 (inactive),0.00346 (inactive),active; weak signal in gallbladder and intestine,16% (inactive)
COc1cccc(-c2nnc3sc(-c4ccc(Cl)cc4)nn23)c1,588,3.2% (inactive),19.9% (inactive),102%,0.426,-0.269,0.00297,-4.27% (inactive),-0.385 (inactive),-1.5e-05 (inactive),0.00661 (inactive),inactive,5.02% (inactive)
Cc1cc(C)c(-n2c(O)c(C=NCCN3CCOCC3)c(=O)[nH]c2=O)c(C)c1,594,6.5% (inactive),19% (inactive),152%,0.606,-1.55,-1.1,14% (inactive),-0.334 (inactive),-5e-07 (inactive),0.00437 (inactive),inactive,0.886% (inactive)
CC1(C)C/C(=C(/C#N)C(N)=O)CCO1,575,-11.9% (inactive),-42.1% (inactive),110%,0.299,1.82,-0.278,-8.95% (inactive),-0.392 (inactive),4.5e-06 (inactive),0.00848 (inactive),inactive,-18.4% (inactive)
CCCc1[nH]nc2c1C(c1c(C)nn(-c3ccccc3)c1Cl)C(C#N)=C(N)O2 (stereo unspecified),673,-3.2% (inactive),-234% (inactive),148%,1.26,0.14,-0.117,12.7% (inactive),-0.399 (inactive),-1.9e-06 (inactive),0.00594 (inactive),inactive,-5.65% (inactive)
CN1C2C=C3C(C#N)=C(N)C(C#N)(C#N)[C@@H](c4ccsc4)[C@@H]3C1CC2 (stereo partly specified),589,-9.3% (inactive),24% (inactive),148%,1.76,-1,-0.0532,28.1% (inactive),-0.396 (inactive),4.1e-06 (inactive),0.00648 (inactive),inactive,6.82% (inactive)
Cc1ccc2[nH]c3c(NCCN4CCOCC4)ncnc3c2c1,558,-21.5% (inactive),-90.3% (inactive),160%,-2.07,-0.295,-0.0856,-6.06% (inactive),-0.475 (inactive),-5.9e-05 (inactive),0.00484 (inactive),inactive,2.83% (inactive)
Cc1oc2cc(O)cc(C)c2c(=O)c1-c1cnn(-c2ccccc2)c1,578,-1.3% (inactive),-189% (inactive),149%,0.4,1.63,0.0441,15.9% (inactive),-0.509 (inactive),-5.7e-05 (inactive),0.00468 (inactive),inactive,20.5% (inactive)
CCCCn1c2nc3ccccc3nc2c2c(=O)n(CC(C)C)cnc21,391,2.5% (inactive),21.4% (inactive),141%,0.699,0.544,-0.343,17.4% (inactive),-0.436 (inactive),-9.3e-05 (inactive),0.00687 (inactive),inactive,33.2% (inactive)
Cn1c(OCc2ccc3c(c2)OCO3)nc2c1c(=O)n(Cc1cccc(Cl)c1)c(=O)n2C,646,5.7% (inactive),-35.9% (inactive),149%,-0.768,0.366,0.018,9.61% (inactive),-0.484 (inactive),-0.000102 (inactive),0.00957 (inactive),inactive,4.63% (inactive)
N=c1c2c(-c3ccccc3)c(-c3ccccc3)n(Cc3ccccc3)c2ncn1CCCn1ccnc1,551,-6.7% (inactive),17.5% (inactive),142%,-0.862,0.115,-0.203,-1.75% (inactive),-0.292 (inactive),9.2e-06 (inactive),0.00345 (inactive),inactive,118% (active)
CCc1[nH]nc2c1C(c1ccc(Br)s1)C(C#N)=C(N)O2 (stereo unspecified),504,-7.7% (inactive),-85.9% (inactive),152%,-0.154,1.13,-0.858,-8.27% (inactive),-0.312 (inactive),1.7e-05 (inactive),0.00536 (inactive),inactive,15.9% (inactive)
C=C(C)CN1CCN(c2c(CCC#N)c(C)c(C#N)c3nc4ccccc4n23)CC1,553,-17.5% (inactive),-77% (inactive),159%,-0.509,-0.729,-0.345,-4.27% (inactive),-0.00664 (inactive),-2.3e-06 (inactive),0.00756 (inactive),inactive,17.9% (inactive)
O=C(Nc1nc(NC(=O)c2ccco2)n(-c2ccccc2)n1)c1ccccc1,339,-8.5% (inactive),-1.3% (inactive),157%,0.978,-0.403,-0.743,-7.01% (inactive),-0.452 (inactive),-0.000125 (inactive),0.00175 (inactive),inactive; toxic,1.31% (inactive)
CC/C(=N\O)c1ccc(OC)c(OC)c1,328,-13.3% (inactive),-106% (inactive),159%,-0.778,-1.02,1.01,1.75% (inactive),-0.423 (inactive),-0.000183 (inactive),0.00545 (inactive),inactive,13.3% (inactive)
O=C1OC(Nc2ccc(Br)cc2F)c2ccccc21 (stereo unspecified),426,-1.6% (inactive),-16.9% (inactive),149%,0.057,-0.568,0.211,-2.91% (inactive),-0.383 (inactive),-4.6e-05 (inactive),0.00575 (inactive),inactive,-4.19% (inactive)
COc1ccccc1C1/C(=C(/O)c2ccc(C)cc2)C(=O)C(=O)N1Cc1ccco1 (stereo unspecified),550,9.2% (inactive),6.3% (inactive),101%,0.623,0.192,-1.11,-11.5% (inactive),-0.552 (inactive),-6.1e-05 (inactive),0.00643 (inactive),inactive,-13.2% (inactive)
CC1(C)Cc2c(sc3c2C(=O)N(c2ccccc2)C2=NCCCN23)CO1,624,-12.4% (inactive),-154% (inactive),120%,1.04,-0.486,-1.32,18.9% (inactive),-0.593 (inactive),-2e-05 (inactive),0.00454 (inactive),inactive,41.4% (inactive)
CCCCCCSC1=C(C#N)C(c2ccccc2)CC(=O)N1 (stereo unspecified),469,0.6% (inactive),-6.9% (inactive),74.3%,0.751,0.0915,-1.53,18.9% (inactive),-0.513 (inactive),-6.1e-05 (inactive),0.00499 (inactive),inactive,24.3% (inactive)
C=CCNC(=O)C(C#N)c1nc2ccccc2nc1N1CCCCCC1 (stereo unspecified),537,-1.4% (inactive),-190% (inactive),178%,-1.46,1.13,1.59,15% (inactive),-0.302 (inactive),-1.1e-05 (inactive),-0.000734 (inactive),inactive,10.7% (inactive)
COC(=O)c1ccc(-c2sc3nc(N4CCOCC4)c4c(c3c2N)CC(C)(C)OC4)o1,595,-19.5% (inactive),-62.4% (inactive),153%,-1.25,1.71,2.19,-0.624% (inactive),-0.16 (inactive),-2.4e-05 (inactive),0.00678 (inactive),inactive,-4.84% (inactive)
